Data published in ChEMBL document CHEMBL1149914 (J Med Chem, 2008).

Columns and labels:
[1] = target: Sodium-dependent serotonin transporter (Homo sapiens, UniProt P31645); experiment: Displacement of [125I]RTI55 from SERT
Method in brief: (§1)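 [125I]RTI-55 at 0.01 nM (s.a. 2200 Ci/mmol) competitive binding. Drugs and blocker in 55.2 mM sodium phosphate pH 7.4 with 1 mg/mL BSA. Radioligand in the same buffer with chymostatin 25 μg/mL, leupeptin 25 μg/mL, EDTA 100 μM and EGTA 100 μM. Triplicate incubation for 18–24 h at 4 °C (equilibrium), 1 mL final volume. Ki derived.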

[2] = Ratio of Ki for SERT to Ki for DAT
Method in brief: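 SERT Ki divided by DAT Ki. Both come from [125I]RTI-55 (0.01 nM) binding in pH 7.4 sodium phosphate/BSA buffer with protease inhibitors, run in triplicate for 18–24 h at 4 °C.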

[3] = target: Sodium-dependent dopamine transporter (Homo sapiens, UniProt Q01959); experiment: Displacement of [125I]RTI55 from DAT; method in brief: as §1
Chain of Sodium-dependent dopamine transporter (Q01959 whole entry): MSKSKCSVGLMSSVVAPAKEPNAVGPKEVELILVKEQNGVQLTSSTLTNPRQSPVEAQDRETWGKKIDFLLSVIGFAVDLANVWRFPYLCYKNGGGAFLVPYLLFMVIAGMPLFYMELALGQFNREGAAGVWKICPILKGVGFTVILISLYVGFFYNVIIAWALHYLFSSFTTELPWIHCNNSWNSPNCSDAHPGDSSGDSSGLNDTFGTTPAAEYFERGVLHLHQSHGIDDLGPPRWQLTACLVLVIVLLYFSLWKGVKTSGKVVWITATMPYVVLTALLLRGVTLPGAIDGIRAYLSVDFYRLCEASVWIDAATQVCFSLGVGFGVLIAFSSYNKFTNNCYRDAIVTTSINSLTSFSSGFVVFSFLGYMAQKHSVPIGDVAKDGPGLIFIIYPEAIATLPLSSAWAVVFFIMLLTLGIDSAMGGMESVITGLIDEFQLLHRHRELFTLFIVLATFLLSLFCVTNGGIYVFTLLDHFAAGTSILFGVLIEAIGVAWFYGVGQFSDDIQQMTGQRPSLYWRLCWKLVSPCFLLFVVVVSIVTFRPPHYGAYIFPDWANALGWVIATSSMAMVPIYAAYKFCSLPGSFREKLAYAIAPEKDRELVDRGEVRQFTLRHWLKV

Chain of Sodium-dependent serotonin transporter (P31645 whole entry): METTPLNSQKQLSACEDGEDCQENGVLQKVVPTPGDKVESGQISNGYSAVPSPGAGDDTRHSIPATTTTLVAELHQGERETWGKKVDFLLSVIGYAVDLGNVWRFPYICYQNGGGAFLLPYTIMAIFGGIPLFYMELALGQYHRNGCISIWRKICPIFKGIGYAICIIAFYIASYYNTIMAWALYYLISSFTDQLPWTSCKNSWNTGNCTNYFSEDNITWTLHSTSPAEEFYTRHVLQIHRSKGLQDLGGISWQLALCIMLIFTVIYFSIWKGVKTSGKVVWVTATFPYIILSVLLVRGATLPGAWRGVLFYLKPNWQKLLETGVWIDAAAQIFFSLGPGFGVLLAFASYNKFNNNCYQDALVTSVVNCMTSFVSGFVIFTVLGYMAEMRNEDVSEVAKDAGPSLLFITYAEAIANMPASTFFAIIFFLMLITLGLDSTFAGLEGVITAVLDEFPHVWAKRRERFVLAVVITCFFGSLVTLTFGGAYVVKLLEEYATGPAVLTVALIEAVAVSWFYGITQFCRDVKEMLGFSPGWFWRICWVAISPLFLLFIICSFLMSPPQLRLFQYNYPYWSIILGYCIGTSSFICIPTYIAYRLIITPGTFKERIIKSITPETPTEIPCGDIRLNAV

Row | SMILES | Ki [1] [nM] | Ratio Ki [2] | Ki [3] [nM]
1 | CC(O)(Cc1ccccc1)CN1CCN(CCOC(c2ccccc2)c2ccccc2)CC1 (centres undefined) | 2000 | 14 | –
2 | CO[C@H](Cc1ccccc1)CN1CCN(CCOC(c2ccc(F)cc2)c2ccc(F)cc2)CC1 | 250 | 9 | –
3 | C=C(CCN1CCN(CCOC(c2ccc(F)cc2)c2ccc(F)cc2)CC1)c1ccccc1 | 190 | 11 | –
4 | CC(Cc1ccccc1)CN1CCN(CCOC(c2ccc(F)cc2)c2ccc(F)cc2)CC1 (single isomer, unassigned; (-)) [listing 1 of 2 here] | 190 | – | –
5 | CO[C@@H](Cc1ccccc1)CN1CCN(CCOC(c2ccc(F)cc2)c2ccc(F)cc2)CC1 | 220 | 8 | –
6 | FC[C@H](Cc1ccccc1)N1CCN(CCOC(c2ccc(F)cc2)c2ccc(F)cc2)CC1 | 110 | 0.8 | –
7 | O[C@H](Cc1ccccc1)CN1CCN(CCOC(c2ccc(F)cc2)c2ccc(F)cc2)CC1 | 160 | 13 | 12
8 | Fc1ccc(C(OCCN2CCN(C[C@@H](F)Cc3ccccc3)CC2)c2ccc(F)cc2)cc1 | 290 | 109 | –
9 | CC(O)(Cc1ccccc1)CN1CCN(CCOC(c2ccc(F)cc2)c2ccc(F)cc2)CC1 (centres undefined) | 310 | 6 | –
10 | O=C(CN1CCN(CCOC(c2ccc(F)cc2)c2ccc(F)cc2)CC1)c1ccccc1 | 88 | 2 | –
11 | C=C(CCN1CCN(CCOC(c2ccccc2)c2ccccc2)CC1)c1ccccc1 | 1800 | 59 | –
12 | N[C@@H](Cc1ccccc1)CN1CCN(CCOC(c2ccc(F)cc2)c2ccc(F)cc2)CC1 | 88 | 2 | –
13 | O[C@H](Cc1ccccc1)CN1CCN(CCOC(c2ccccc2)c2ccccc2)CC1 | 1800 | 72 | 25
14 | C=C(Cc1ccccc1)CN1CCN(CCOC(c2ccc(F)cc2)c2ccc(F)cc2)CC1 | 430 | 4 | –
15 | FC[C@@H](Cc1ccccc1)N1CCN(CCOC(c2ccc(F)cc2)c2ccc(F)cc2)CC1 | 190 | 2 | –
16 | O=C(CN1CCN(CCOC(c2ccccc2)c2ccccc2)CC1)c1ccccc1 | 1400 | 3 | –
17 | C=C(Cc1ccccc1)CN1CCN(CCOC(c2ccccc2)c2ccccc2)CC1 | 3300 | 8 | –
18 | O[C@@H](Cc1ccccc1)CN1CCN(CCOC(c2ccccc2)c2ccccc2)CC1 | 2200 | 957 | 2.3
19 | CC(Cc1ccccc1)CN1CCN(CCOC(c2ccc(F)cc2)c2ccc(F)cc2)CC1 (stereo in doubt; (+)-7) [listing 1 of 2 here] | 120 | – | –
20 | O=C(Cc1ccccc1)CN1CCN(CCOC(c2ccc(F)cc2)c2ccc(F)cc2)CC1 | 250 | 38 | –
21 | CC(Cc1ccccc1)CN1CCN(CCOC(c2ccc(F)cc2)c2ccc(F)cc2)CC1 (single isomer, unassigned; (-)) [listing 2 of 2 here] | – | 11 | –
22 | Fc1ccc(C(OCCN2CCN(C[C@H](F)Cc3ccccc3)CC2)c2ccc(F)cc2)cc1 | 540 | 25 | –
23 | O=C(Cc1ccccc1)CN1CCN(CCOC(c2ccccc2)c2ccccc2)CC1 | 2500 | 250 | –
24 | O[C@@H](Cc1ccccc1)CN1CCN(CCOC(c2ccc(F)cc2)c2ccc(F)cc2)CC1 | 230 | 307 | 0.75
25 | CC(O)(CCN1CCN(CCOC(c2ccccc2)c2ccccc2)CC1)c1ccccc1 (centres undefined) | 1800 | 254 | –
26 | CC(Cc1ccccc1)CN1CCN(CCOC(c2ccc(F)cc2)c2ccc(F)cc2)CC1 (stereo in doubt; (+)-7) [listing 2 of 2 here] | – | 7 | –
27 | CC(O)(CCN1CCN(CCOC(c2ccc(F)cc2)c2ccc(F)cc2)CC1)c1ccccc1 (centres undefined) | 150 | 39 | –
28 | Fc1ccc(C(OCCN2CCN(CCc3ccccc3)CC2)c2ccc(F)cc2)cc1 | 36 | 5 | 8
29 | N[C@H](Cc1ccccc1)CN1CCN(CCOC(c2ccc(F)cc2)c2ccc(F)cc2)CC1 | 22 | 1 | –
